1 molecule from ChEMBL document CHEMBL5034016 (J Med Chem, 2021) can be followed below.

Series [1] has as its system rhinovirus B14. The series can be described thus: Antiviral activity against Human rhinovirus 14 infected in HeLa cells assessed as reduction in virus induced cytopathic effect. Type of series: functional, organism-based. The note with it: Rhinovirus B. (Protection from cytopathic effect is a common read-out in antiviral testing.)
Series [2] deals with rhinovirus A2. The series can be described thus: Antiviral activity against Human rhinovirus 2 infected in HeLa cells assessed as reduction in virus induced cytopathic effect. Format: functional, organism-based. The note with it: Rhinovirus A.
Series [3] in a line: Inhibition of mouse mAb clone 9305 binding to HIV1 gp120 expressed in human MT4 cells by flow cytometry analysis. Type of series: cell-based, Human immunodeficiency virus 1.
Series [4] relates to Human immunodeficiency virus 1. The series can be described thus: Binding affinity to CM5 sensor chip immobilized recombinant HIV-1 gp120 assessed as association constant at 12.5 to 0.1 uM by SPR analysis. The note with it: dose 12.5-0.1 µM.
Series [5] can be described thus: Inhibition of human mAb clone 2G12 binding to HIV1 gp120 expressed in human MT4 cells by flow cytometry analysis. Format: cell-based, Human immunodeficiency virus 1. A general note: In flow cytometry, cells or beads pass a laser one at a time.
Series [6] has as its system Human immunodeficiency virus 1. The series can be described thus: Potency index, ratio of AL-471 Kd to test compound Kd for binding affinity to CM5 sensor chip immobilized recombinant HIV-1 gp120 at 12.5 to 0.1 uM measured for 4 mins by SPR analysis. The conditions noted are these: dose 12.5-0.1 µM.
Series [7] relates to Human immunodeficiency virus 1. The series can be described thus: Potency index, ratio of AL-471 EC50 to test compound EC50 for anti-HIV activity against HIV-1 NL4.3 infected in human MT4 cells assessed as reduction in virus-indued cytopathic effect preincubated with cells for 30 mins followed by viral infection and measured after 5 days by MTS assay. The note with it: time 120.5 hrs. Format: functional.

The test system of series [8] is Human immunodeficiency virus 1. The series can be described thus: Inhibition of HIV-1 gp120 interaction with human CD4 assessed as fold change in inhibition of viral entry at 10 to 40 nM by SPR analysis relative to AL-471. The conditions noted are these: dose 10-40 nM. The method in brief:
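His-CD4 at 2 μg/mL captured on a NiCl2-activated chip channel, with a reference channel alongside. 25 nM gp120 premixed with compound, 10 000 to 10 nM in fourfold steps, injected 2 min over both channels. Surface regenerated with 350 mM EDTA. Binding % from maximum response at injection end versus gp120 alone. Triplicate experiments.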
For orientation: In SPR one partner is held on a chip, and binding of the other changes the refractive index at the surface.

Series [9] can be described thus: Selectivity index, ratio of CC50 for human RD cells to EC50 for antiviral activity against Enterovirus A71 infected in human RD cells. Type of series: toxicity, cell-based. The note with it: read-out: Ratio CC50/EC50.
Series [10] has as its system Human immunodeficiency virus 1. The series can be described thus: Inhibition of HIV-1 gp120 interaction with human CD4 assessed as inhibition of viral entry at 10 to 40 nM by SPR analysis relative to control. The conditions noted are these: dose 10-40 nM. Put shortly:
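His-CD4 (2 μg/mL) was captured on a Ni-chelated chip (0.5 mM NiCl2 activation). 25 nM gp120 premixed with compound (10 000 to 10 nM, fourfold steps) was injected for 2 min over reference and analysis channels. Binding % used the maximum response at end of injection relative to 25 nM gp120 alone. Regeneration was with 350 mM EDTA. Run in triplicate.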

Take `O=C(CCOCC(COCCC(=O)NC(Cc1c(-c2cc(C(=O)O)cc(C(=O)O)c2)[nH]c2c(-c3cc(C(=O)O)cc(C(=O)O)c3)cccc12)C(=O)O)(COCCC(=O)NC(Cc1c(-c2cc(C(=O)O)cc(C(=O)O)c2)[nH]c2c(-c3cc(C(=O)O)cc(C(=O)O)c3)cccc12)C(=O)O)COCCC(=O)NC(Cc1c(-c2cc(C(=O)O)cc(C(=O)O)c2)[nH]c2c(-c3cc(C(=O)O)cc(C(=O)O)c3)cccc12)C(=O)O)NC(Cc1c(-c2cc(C(=O)O)cc(C(=O)O)c2)[nH]c2c(-c3cc(C(=O)O)cc(C(=O)O)c3)cccc12)C(=O)O` (stereo not given): the 50% effective concentration (EC50) in series [1] and in series [2] was > 50 µM throughout. Besides, the IC50 in series [3] and in series [5] was > 100 µM each time. Besides, the ka in series [4] was 3.34 10^3/M/s. Further, the Ratio in series [6] was found to be 6. In addition, the “Ratio EC50” value in series [7] is listed as 3.5. The fold change (FC) in [8] amounted to 16. In addition, the selectivity ratio in series [9] was determined as 2500. Besides, in [10], the inhibition was 50%.

Usually EC50 stands for the concentration giving half of the maximal effect. By IC50 is commonly meant the concentration needed to halve the response being measured. A low value points to greater potency. The inhibition is the change of the read-out against control, counted positive when it falls.
